Five compounds from ChEMBL document CHEMBL2331169, “Search for α3β₂/₃γ2 subtype selective ligands that are stable on human liver microsomes” (Bioorg Med Chem, 2013) can be followed below.

Common to all, as to assay type: ADME, Microsome
A short description of data set [1]: Metabolic stability in heat inactivated human liver microsomes assessed as compound remaining at 10 uM measured at 60 mins by LC-MS/MS analysis relative to control. The note with it: read-out: Stability. Put shortly:
(§1)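 Control incubation with heat-inactivated human liver microsomes (0.5 mg protein/ml) in 100 mM phosphate pH 7.4, 37 °C, sampled at 0 and 60 min. Samples quenched in acetonitrile with internal standard and analysed by LC-MS/MS. Percent remaining is the peak-area ratio relative to 0 min ×100; duplicates.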

Data set [2] can be described thus: Metabolic stability in human liver microsomes assessed as compound remaining at 10 uM measured at 60 mins by LC-MS/MS analysis relative to control. The following applies: read-out: Stability. In a few lines:
(§2)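 Pooled human liver microsomes (150 donors, 0.5 mg protein/ml) with 2.5 mM NADPH and 3.3 mM MgCl2 in 100 mM phosphate pH 7.4, 0.1% DMSO final, 37 °C, reaction started with microsomes. Aliquots quenched in cold acetonitrile with internal standard; LC-MS/MS in positive-ion ESI MRM mode. Percent remaining is analyte/internal-standard peak-area ratio versus 0 min ×100; duplicates.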
Background: Liver microsomes are a subcellular fraction often used to study metabolism.

Data set [3] is described as follows: Metabolic stability in human liver microsomes assessed as compound remaining at 10 uM measured at 30 mins by LC-MS/MS analysis relative to control. The note with it: read-out: Stability. Put shortly: as §2
Data set [4] is described as follows: Metabolic stability in human liver microsomes assessed as compound remaining at 10 uM measured at 15 mins by LC-MS/MS analysis relative to control. The note with it: read-out: Stability. In a few lines:
as §2

Data set [5] can be described thus: Metabolic stability in heat inactivated human liver microsomes assessed as compound remaining at 1 uM measured at 60 mins by LC-MS/MS analysis relative to control. The note with it: heat-inactivated liver microsomes, read-out: Stability. In a few lines:
as §1

The nature of data set [6]: Metabolic stability in human liver microsomes assessed as compound remaining at 1 uM measured at 60 mins by LC-MS/MS analysis relative to control. The note with it: liver microsomes, read-out: Stability. Put shortly: as §2
A short description of data set [7]: Metabolic stability in human liver microsomes assessed as compound remaining at 1 uM measured at 30 mins by LC-MS/MS analysis relative to control. The note with it: liver microsomes, read-out: Stability. Put shortly: as §2
Data set [8] in a line: Metabolic stability in human liver microsomes assessed as compound remaining at 1 uM measured at 15 mins by LC-MS/MS analysis relative to control. The note with it: read-out: Stability. In a few lines:
as §2

With `C#Cc1ccc2c(c1)C(c1ccccn1)=NCc1c(C(=O)O)ncn1-2`, the values for the remaining at 1 h, 10 µM in data set [1] and in data set [2] were 88.3% and 85.9%, respectively. Moreover, in data set [3], the remaining at 0.5 h, 10 µM is 86.1%. For the same compound, in data set [4], the remaining at 0.25 h, 10 µM worked out at 91.4%. Besides, the remaining at 1 h, 1 µM in data set [5] turned out to be 97%; in data set [6], 110%. For the same compound, in data set [7], the remaining at 0.5 h, 1 µM amounted to 105%. The remaining at 0.25 h, 1 µM in data set [8] came out at 102%.
Turning to `C#Cc1ccc2c(c1)C(c1ccccn1)=NCc1c(C(=O)OCC)ncn1-2`, the values for the remaining at 1 h, 10 µM in data set [1] and in data set [2] were 95.4% and 76.1%, respectively. Also, in data set [3], the remaining at 0.5 h, 10 µM was 90.4%. Besides, the remaining at 0.25 h, 10 µM in data set [4] came out at 103%. Also, the values for the remaining at 1 h, 1 µM in data set [5] and in data set [6] were 93.8% and 80.2%, respectively. Also, in data set [7], the remaining at 0.5 h, 1 µM amounted to 95.6%. In addition, the remaining at 0.25 h, 1 µM in data set [8] is 106%.
With `C#Cc1ccc2c(c1)C(c1ccccc1F)=NCc1c(C(=O)OCC)ncn1-2`, the remaining at 1 h, 10 µM was found to be 110% in data set [1] and 0.6% in data set [2]. In data set [3], the remaining at 0.5 h, 10 µM turned out to be 3.6%. In addition, in data set [4], the remaining at 0.25 h, 10 µM is 20%. Moreover, the remaining at 1 h, 1 µM in data set [5] turned out to be 102%; in data set [6] it was 0.3%. Also, the remaining at 0.5 h, 1 µM in data set [7] was 2.2%. Further, the remaining at 0.25 h, 1 µM in data set [8] was 13.5%.
With `C#Cc1ccc2c(c1)C(c1ccccc1)=NCc1c(C(=O)O)ncn1-2`, the figures for the remaining at 1 h, 10 µM in data set [1] and in data set [2] were 97.2% and 94.8%, respectively. Further, the remaining at 0.5 h, 10 µM in data set [3] is 94.8%. In data set [4], the remaining at 0.25 h, 10 µM is 95.3%. Further, the figures for the remaining at 1 h, 1 µM in data set [5] and in data set [6] were 106% and 111%, respectively. For the same compound, in data set [7], the remaining at 0.5 h, 1 µM came to 110%. In addition, the remaining at 0.25 h, 1 µM in data set [8] is 108%.
With `C#Cc1ccc2c(c1)C(c1ccccc1)=NCc1c(C(=O)OCC)ncn1-2`, the values for the remaining at 1 h, 10 µM in data set [1] and in data set [2] were 102% and 1.7%, respectively. The remaining at 0.5 h, 10 µM in data set [3] is 13.9%. Further, the remaining at 0.25 h, 10 µM in data set [4] amounted to 47.6%. Moreover, the values for the remaining at 1 h, 1 µM in data set [5] and in data set [6] were 107% and 1.5%, respectively. Also, the remaining at 0.5 h, 1 µM in data set [7] stood at 11.2%. Moreover, the remaining at 0.25 h, 1 µM in data set [8] amounted to 41.4%.
